Reference: ChEMBL document CHEMBL1133742, “17beta-O-Aminoalkyloximes of 5beta-androstane-3beta,14beta-diol with digitalis-like activity: synthesis, cardiotonic activity, structure-activity relationships, and molecular modeling of the Na(+),K(+)-ATPase receptor” (J Med Chem, 2000)

Key:
[1] = In vitro maximum inotropic effect on contractile force of an electrically driven guinea pig left atrium.; type: functional, Cavia porcellus, Cardiac atrium
Method in brief: (§1)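 Isolated guinea pig atria in solution bubbled with 95% O2/5% CO2, field-stimulated by platinum electrodes at 1 Hz (1 ms square pulses, twice threshold voltage). After 60 min equilibration, cumulative concentrations added, each held until maximal response or arrhythmia.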

[2] = Percent increase in force of contraction in vitro determined using electrically driven guinea pig left atrium.; type: functional; conditions: Cavia porcellus, Cardiac atrium; method in brief: as §1
Cavia porcellus = species on record: Cavia porcellus; assay: Concentration producing 50% of the maximal increase in the force of contraction in isolated guinea pig left atrium; type: functional; conditions: Cardiac atrium; method in brief: as §1
[3] = target: Sodium/potassium-transporting ATPase; assay: In vitro inhibitory concentration against dog kidney Na+/K+ ATPase; type: protein-complex assay, Canis lupus familiaris
Method in brief: (§2)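 Na+,K+-ATPase isolated and purified from dog kidney. Inhibition measured as percent hydrolysis of 32P-ATP with versus without compound. […] Single-concentration entries report percent inhibition at the stated concentration. Compounds tested within 1–4 h of dissolution.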

[4] = target: Sodium/potassium-transporting ATPase subunit alpha-1 (Canis lupus familiaris, UniProt P50997); assay: In vitro inhibitory concentration against dog kidney Na+,K+-ATPase
Method in brief: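 Na+,K+-ATPase isolated and purified from dog kidney. Inhibition measured as percent hydrolysis of 32P-ATP with versus without compound. Single-concentration entries report percent inhibition at the stated concentration. Compounds tested within 1–4 h of dissolution.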

[5] = Compound at 100 uM was tested in vitro for the inhibition of dog kidney Na+/K+ ATPase; conditions: Canis lupus familiaris, target entry is the homologue from another species; method in brief: as §2

With C[C@]12CC[C@H](O)C[C@H]1CC[C@@H]1[C@@H]2CC[C@]2(C)[C@@H](C3=CC(=O)OC3)CC[C@]12O [DIGITOXIGENIN] the “Concentration giving maximal inotropic effect” value [1] was 3 µM, the Emax [2] was 200% and the EC50 (Cavia porcellus) was 0.57 µM.

With CC(/C=N/OCCCCN)=C\[C@H]1CC[C@]2(O)[C@@H]3CC[C@@H]4C[C@@H](O)CC[C@]4(C)[C@H]3CC[C@]12C the Emax [2] was 106%, the EC50 (Cavia porcellus) was 4 µM and the IC50 [3] was 1.26 µM.

CN(C)CCCO/N=C/[C@H]1CC[C@]2(O)[C@@H]3CC[C@@H]4C[C@@H](O)CC[C@]4(C)[C@H]3CC[C@]12C gave an Emax [2] of 235%, an EC50 (Cavia porcellus) of 1.3 µM and an IC50 [3] of 0.25 µM.

In the case of CCCO/N=C/C=C/[C@H]1CC[C@]2(O)[C@@H]3CC[C@@H]4C[C@@H](O)CC[C@]4(C)[C@H]3CC[C@]12C, the IC50 [3] is reported as 10 µM.

C[C@]12CC[C@H](O)C[C@H]1CC[C@@H]1[C@@H]2CC[C@]2(C)[C@@H](CNOCCCN)CC[C@]12O gave an Emax [2] of 237%, an EC50 (Cavia porcellus) of 3.9 µM and an IC50 [3] of 0.4 µM.

For CN(C)CCO/N=C/C[C@H]1CC[C@]2(O)[C@@H]3CC[C@@H]4C[C@@H](O)CC[C@]4(C)[C@H]3CC[C@]12C, the Emax [2] was 73%, the EC50 (Cavia porcellus) was 1.8 µM and the IC50 [3] was 0.63 µM.

Molecule CN(C)CCCO/N=C/C=C1\CC[C@]2(O)[C@@H]3CC[C@@H]4C[C@@H](O)CC[C@]4(C)[C@H]3CC[C@]12C has an IC50 [3] of 160 µM.

C[C@]12CC[C@H](O)C[C@H]1CC[C@@H]1[C@@H]2CC[C@]2(C)[C@@H](CCCNOCCN)CC[C@]12O showed an Emax [2] of 71%, an EC50 (Cavia porcellus) of 12 µM and an IC50 [3] of 1 µM.

With CN(C)CCO/N=C1\CC[C@]2(O)[C@@H]3CC[C@@H]4C[C@@H](O)CC[C@]4(C)[C@H]3CC[C@]12C the IC50 [3] was > 100 µM.

In the case of CN(C)CCO/N=C/C=C/C=C/[C@H]1CC[C@]2(O)[C@@H]3CC[C@@H]4C[C@@H](O)CC[C@]4(C)[C@H]3CC[C@]12C.O=C(O)C(=O)O, the “Concentration giving maximal inotropic effect” value [1] is reported as 100 µM, the Emax [2] is reported as 145% and the EC50 (Cavia porcellus) is reported as 20 µM. For the same molecule, the IC50 [4] was 6.3 µM.

In the case of C[C@]12CC[C@H](O)C[C@H]1CC[C@@H]1[C@@H]2CC[C@]2(C)[C@@H](/C=C/C=N\OCC(=O)O)CC[C@]12O, the IC50 [3] is reported as > 100 µM and the inhibition [5] is reported as 40%.

Work on C[C@]12CC[C@H](O)C[C@H]1CC[C@@H]1[C@@H]2CC[C@]2(C)[C@@H](/C=C/C=O)CC[C@]12O yielded an Emax [2] of 45%, an EC50 (Cavia porcellus) of 4 µM and an IC50 [4] of 0.25 µM.

For C[C@]12CC[C@H](O)C[C@H]1CC[C@@H]1[C@@H]2CC[C@]2(C)/C(=C/C=N\OCCN)CC[C@]12O, the “Concentration giving maximal inotropic effect” value [1] was 100 µM, the Emax [2] was 136% and the EC50 (Cavia porcellus) was 18 µM. The IC50 [3] was 2 µM.

With C[C@]12CC[C@H](O)C[C@H]1CC[C@@H]1[C@@H]2CC[C@]2(C)[C@@H](/C=C/C=C/CCCN)CC[C@]12O the “Concentration giving maximal inotropic effect” value [1] was 0.1 µM, the Emax [2] was 73% and the EC50 (Cavia porcellus) was 0.035 µM. The IC50 [4] was 0.32 µM.

For C[C@]12CC[C@H](O)C[C@H]1CC[C@@H]1[C@@H]2CC[C@]2(C)[C@@H](/C=N/OCC(=O)O)CC[C@]12O, the IC50 [3] was > 100 µM and the inhibition [5] was 0%.

In the case of C[C@]12CC[C@H](O)C[C@H]1CC[C@@H]1[C@@H]2CC[C@]2(C)/C(=C/C=N\OCCCN)CC[C@]12O, the IC50 [3] is reported as > 100 µM.

For CN(C)CCON(C)C[C@H]1CC[C@]2(O)[C@@H]3CC[C@@H]4C[C@@H](O)CC[C@]4(C)[C@H]3CC[C@]12C, the IC50 [3] was > 100 µM and the inhibition [5] was 20%.

In the case of CONC[C@H]1CC[C@]2(O)[C@@H]3CC[C@@H]4C[C@@H](O)CC[C@]4(C)[C@H]3CC[C@]12C, the IC50 [3] is reported as 79 µM.

Work on CO/N=C/[C@H]1CC[C@]2(O)[C@@H]3CC[C@@H]4C[C@@H](O)CC[C@]4(C)[C@H]3CC[C@]12C yielded an IC50 [3] of 32 µM.

With C[C@]12CC[C@H](O)C[C@H]1CC[C@@H]1[C@@H]2CC[C@]2(C)[C@@H](CCCCCCCN)CC[C@]12O the “Concentration giving maximal inotropic effect” value [1] was 100 µM, the Emax [2] was 43% and the IC50 [4] was 1.25 µM.

With C[C@]12CC[C@H](O)C[C@H]1CC[C@@H]1[C@@H]2CC[C@]2(C)[C@@H](CC/C=N\OCCN)CC[C@]12O the Emax [2] was 70%, the EC50 (Cavia porcellus) was 1.1 µM and the IC50 [3] was 0.08 µM.

Work on C[C@]12CC[C@H](O)C[C@H]1CC[C@@H]1[C@@H]2CC[C@]2(C)[C@@H](/C=C/C=C/CCN)CC[C@]12O yielded an Emax [2] of 98%, an EC50 (Cavia porcellus) of 0.38 µM and an IC50 [3] of 0.08 µM.

In the case of C[C@]12CC[C@H](O)C[C@H]1CC[C@@H]1[C@@H]2CC[C@]2(C)[C@@H](/C=C/C=N/OCCO)CC[C@]12O, the “Concentration giving maximal inotropic effect” value [1] is reported as 300 µM, the Emax [2] is reported as 179% and the EC50 (Cavia porcellus) is reported as 39 µM. For the same molecule, the IC50 [3] was 6.3 µM.

Molecule C[C@]12CC[C@H](O)C[C@H]1CC[C@@H]1[C@@H]2CC[C@]2(C)[C@@H](CCC=O)CC[C@]12O has an IC50 [4] of 40 µM.

In the case of C[C@]12CC[C@H](O)C[C@H]1CC[C@@H]1[C@@H]2CC[C@]2(C)[C@@H](CNOCCN)CC[C@]12O.Cl.Cl, the “Concentration giving maximal inotropic effect” value [1] is reported as 100 µM, the Emax [2] is reported as 135% and the EC50 (Cavia porcellus) is reported as 8 µM. The IC50 [3] was 1.58 µM.

Molecule CO/N=C/C=C/[C@H]1CC[C@]2(O)[C@@H]3CC[C@@H]4C[C@@H](O)CC[C@]4(C)[C@H]3CC[C@]12C has an IC50 [3] of 4 µM.

Molecule C/C(C=O)=C\[C@H]1CC[C@]2(O)[C@@H]3CC[C@@H]4C[C@@H](O)CC[C@]4(C)[C@H]3CC[C@]12C has an IC50 [4] of 1.58 µM.

In the case of CN(C)CCO/N=C/[C@H]1CC[C@]2(O)[C@@H]3CC[C@@H]4C[C@@H](O)CC[C@]4(C)[C@H]3CC[C@]12C, the Emax [2] is reported as 39% and the IC50 [3] is reported as 1 µM.

With C[C@]12CC[C@H](O)C[C@H]1CC[C@@H]1[C@@H]2CC[C@]2(C)[C@@H](C=O)CC[C@]12O the “Concentration giving maximal inotropic effect” value [1] was 300 µM, the Emax [2] was 79% and the EC50 (Cavia porcellus) was 11 µM. For the same molecule, the IC50 [4] was 25 µM.

In the case of CO/N=C/C(C)=C/[C@H]1CC[C@]2(O)[C@@H]3CC[C@@H]4C[C@@H](O)CC[C@]4(C)[C@H]3CC[C@]12C, the IC50 [3] is reported as 10 µM.

CONC/C=C/[C@H]1CC[C@]2(O)[C@@H]3CC[C@@H]4C[C@@H](O)CC[C@]4(C)[C@H]3CC[C@]12C gave an IC50 [3] of 40 µM.

In the case of CN(C)CCONC[C@H]1CC[C@]2(O)[C@@H]3CC[C@@H]4C[C@@H](O)CC[C@]4(C)[C@H]3CC[C@]12C.Cl.Cl, the “Concentration giving maximal inotropic effect” value [1] is reported as 300 µM, the Emax [2] is reported as 18% and the IC50 [3] is reported as 50 µM.

With CN(C)CCCCO/N=C/[C@H]1CC[C@]2(O)[C@@H]3CC[C@@H]4C[C@@H](O)CC[C@]4(C)[C@H]3CC[C@]12C the Emax [2] was 214%, the EC50 (Cavia porcellus) was 4.7 µM and the IC50 [3] was 2 µM.

In the case of CN(C)CCCCO/N=C1\CC[C@]2(O)[C@@H]3CC[C@@H]4C[C@@H](O)CC[C@]4(C)[C@H]3CC[C@]12C, the IC50 [3] is reported as > 100 µM.

In the case of CC(/C=N/OCCN(C)C)=C\[C@H]1CC[C@]2(O)[C@@H]3CC[C@@H]4C[C@@H](O)CC[C@]4(C)[C@H]3CC[C@]12C.O=C(O)/C=C/C(=O)O, the “Concentration giving maximal inotropic effect” value [1] is reported as 0.3 µM, the Emax [2] is reported as 146% and the EC50 (Cavia porcellus) is reported as 0.07 µM. It also gave an IC50 [3] of 0.06 µM.

With C[C@]12CC[C@H](O)C[C@H]1CC[C@@H]1[C@@H]2CC[C@]2(C)/C(=N/OCCN)CC[C@]12O the IC50 [3] was > 100 µM.

For CONCCC[C@H]1CC[C@]2(O)[C@@H]3CC[C@@H]4C[C@@H](O)CC[C@]4(C)[C@H]3CC[C@]12C, the IC50 [3] was > 100 µM and the inhibition [5] was 40%.

C[C@]12CC[C@H](O)C[C@H]1CC[C@@H]1[C@@H]2CC[C@]2(C)[C@@H](/C=N/OCCN)CC[C@]12O gave an Emax [2] of 145%, an EC50 (Cavia porcellus) of 0.62 µM and an IC50 [3] of 0.16 µM.

CN(C)CCO/N=C\C=C1/CC[C@]2(O)[C@@H]3CC[C@@H]4C[C@@H](O)CC[C@]4(C)[C@H]3CC[C@]12C showed an IC50 [3] of 12.5 µM.

With CN(C)CCCO/N=C1\CC[C@]2(O)[C@@H]3CC[C@@H]4C[C@@H](O)CC[C@]4(C)[C@H]3CC[C@]12C the IC50 [3] was > 100 µM.

With CCCO/N=C/C(C)=C/[C@H]1CC[C@]2(O)[C@@H]3CC[C@@H]4C[C@@H](O)CC[C@]4(C)[C@H]3CC[C@]12C the IC50 [3] was > 10 µM and the inhibition [5] was 40%.

In the case of C[C@]12CC[C@H](O)C[C@H]1CC[C@@H]1[C@@H]2CC[C@]2(C)[C@@H](/C=C/C=N/OCCN)CC[C@]12O, the “Concentration giving maximal inotropic effect” value [1] is reported as 0.3 µM, the Emax [2] is reported as 155% and the EC50 (Cavia porcellus) is reported as 0.05 µM. It also gave an IC50 [3] of 0.02 µM.

In the case of CC(/C=N/OCCO)=C\[C@H]1CC[C@]2(O)[C@@H]3CC[C@@H]4C[C@@H](O)CC[C@]4(C)[C@H]3CC[C@]12C, the “Concentration giving maximal inotropic effect” value [1] is reported as 300 µM, the Emax [2] is reported as 175% and the EC50 (Cavia porcellus) is reported as 23 µM. For the same molecule, the IC50 [3] was 7.9 µM.
